Data as given in article PMC3470735 (Nuclear medicine and biology, 2012).
“Also recorded” adds a separate entry of the source.

Assays:
[1] = cited from earlier work
[2] = Biodistribution of 64Cu-labeled BFCs in female SCID mice; assay type: in vivo; details: for radioactivity in blood (%ID/g): 24 h post-injection; for decrease of %ID/g in kidney by 24 h: by 24 h relative to 1 h
Summary of the method: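 Female SCID mice, n = 4/group, received 64Cu-labeled chelator (0.74 MBq in 100 μL saline) by tail-vein injection; labeling was done in 0.1 M NH4OAc, pH 5.5. At 1, 4 and 24 h, mice were anesthetized with 1-2% isoflurane and killed by cervical dislocation. Blood, lung, liver, spleen, pancreas, kidney, muscle and bone were weighed and gamma-counted. %ID/g was decay-corrected and normalized to tissue weight.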

[3] = Complexation kinetics with Cu; assay type: physicochemical; details: ligand 1 mM, Cu(II) 7 μM, AAIII 14 μM, 0.15 M NH4OAc pH 5.0, room temperature, 1 h
Summary of the method: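 Cu(II)–Arsenazo III reagent made in metal-free 0.15 M NH4OAc, pH 5.0 (14 μM AAIII, 7 μM Cu(II)), kept in the dark and stirred 2 h to equilibrate. Instrument zeroed against AAIII alone. Test compound was added from a 1 mM solution into the Cu(II)–AAIII cells at room temperature. A610 was read every 30 s for 1 h and compared with Cu(II)–AAIII alone.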

[4] = In vitro rat serum stability of 64Cu-labeled chelators; assay type: in vitro ADME; details: 37 °C, 48 h incubation, TLC
Summary of the method: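 Chelator was labeled with 64Cu in 0.1 M NH4OAc, pH ~5.5. Labeled complex (10 μL, ~3.7 MBq) was added to 90 μL rat serum at 37 °C. Aliquots taken at 1, 2, 4, 24 and 48 h were run on C-18 TLC in 10% NH4OAc:MeOH (3:7), and percent 64Cu still bound was determined.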

Row | radioactivity in blood (%ID/g) [2] [%ID/g] | decrease of %ID/g in kidney by 24 h [2] [%] | percentage of intact 64Cu complex in rat serum [4] [%] | SMILES | stability of 64Cu complex in rat serum [1] | complexation kinetics with Cu(II) [3]
1 |  |  |  | O=C(O)CNCCN1CCN(CC(=O)O)CCN(CC(=O)O)CC1 [NE3TA] | high stability | 
2 | 0.13 ± 0.06 | 60 |  | O=C(O)CN1CCN(CCN(CC(=O)O)Cc2ccc([N+](=O)[O-])cc2)CCN(CC(=O)O)CC1 [N-NE3TA, 4-carboxymethyl-7-[2-[carboxymethyl-(4-nitro-benzyl)-amino]-ethyl]-[1,4,7]triazonan-1-yl-acetic acid] |  | formed complexes with Cu(II) almost immediately; also recorded: rapidly formed complexes with Cu(II)
3 |  |  | 97.9 | Nc1ccc(C[C@H]2CN(CC(=O)O)CCN(CC(=O)O)CCN2CC(=O)O)cc1 [p-NH2-Bn-NOTA, S-2-(4-aminobenzyl)-1,4,7-triazacyclononane-1,4,7-triacetic acid] |  | 
4 | 0.47 ± 0.17 |  | 93.9 | Nc1ccc(CC2CN(CC(=O)O)CCN(CC(=O)O)CCN(CC(=O)O)CCN2CC(=O)O)cc1 (stereo not shown) [p-NH2-Bn-DOTA, 2-(4-aminobenzyl)-1,4,7,10-tetraazacyclododecane-1,4,7,10-tetraacetic acid, reference compound] |  | 
5 | 0.18 ± 0.06 | 60 |  | O=C(O)CNC(Cc1ccc([N+](=O)[O-])cc1)CN1CCN(CC(=O)O)CCN(CC(=O)O)CC1 (stereo not shown) [C-NE3TA, 4-carboxymethyl-7-[2-(carboxymethyl-amino)-3-(4-nitro-phenyl)-propyl]-[1,4,7]triazonan-1-yl-acetic acid] |  | formed complexes with Cu(II) almost immediately; also recorded: rapidly formed complexes with Cu(II)
